Screens from PubChem BioAssay.
In the library only some 6.8% were active in any assay of this set; here they are far more common.
ALR inh: human ALR oxidase inhibition via reduced H2O2 | purified ALR, DTT oxidation, H2O2 HRP-luminol luminescence | inhibition, % (no concentration beside the values) | actives 3.8% (n = 290,000);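 active = mean replicate inhibition above about 79%, with every replicate also reaching it, limit read from the data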
Target sequence (P55789 whole entry, looked up): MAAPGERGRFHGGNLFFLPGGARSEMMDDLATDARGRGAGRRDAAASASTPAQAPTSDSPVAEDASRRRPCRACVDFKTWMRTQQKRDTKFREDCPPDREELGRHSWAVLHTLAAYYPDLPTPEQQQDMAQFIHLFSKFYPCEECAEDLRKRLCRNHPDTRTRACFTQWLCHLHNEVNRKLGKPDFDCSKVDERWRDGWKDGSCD
HSF1 inh: HSF1 inhibition; actives 0.77% (n = 300,000); activity change, negative = inhibition, % at 7.5 µM (by protocol); NIH3T3-HGL HSE-luciferase, MG132-induced, luminescence 8 h; active compounds read low;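 active = more than half of replicate wells show activity change below -50%, luminescence cut by over half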;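 note: luciferase reports HSF-1 transcriptional activity via heat shock element; 0% = median of DMSO wells and -100% = zero luminescence signal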
AI-2 QS mod: Vibrio harveyi AI-2 quorum sensing modulation; activity change, % at 7.5 µM; Vibrio harveyi JMH597 AI-2 luminescence/OD600 ratio, 9 h; active compounds read low; strain lacks LuxN and CqsS sensors; 0 = neutral-control median; actives 0.4% (n = 300,000); in the data active = activity change below about -75%, passing the limit was not always enough;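 note: luminescence divided by OD600 gain over 9 h not by final OD600 alone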
core dimer inh: blocks dimerization of HCV core protein; TR-FRET GST/Flag-core106 dimerization, 1536-well; inhibition, % at 5 µM; actives 0.33% (n = 300,000);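 active = inhibition above the mean of all tested compounds plus 3 SD, set per screening campaign, cut at about 45% in these data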
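System: GST-tagged and Flag-tagged HCV core protein residues 1-106 / Input: core106 proteins, GST 13.5 nM and Flag 17 nM / Buffer or medium: KF-containing HEPES buffer, pH 7.45, DTT, CHAPS, BSA / Probe or stimulus: Eu-anti-GST and XL665-anti-Flag labelled anti-tag antibodies / Schedule: 4 h, 22.5 °C incubation / Technique: TR-FRET 671 and 617 nm emission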
HSF-1 act: increases HSF-1 driven luciferase reporter signal; NIH3T3-HGL HSF-1 luciferase reporter, MG132, 8 h; 100% = twice DMSO control signal; activation, % at 9 µM; actives 1.7% (n = 300,000); AID 504408;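 active = mean replicate activation of at least 50% with a set share of replicates each reaching 50%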;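 note: 0% = median of the neutral control wells and 100% = twice that signal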
PHOSPHO1 block: PHOSPHO1 (human) inhibition; Q8TCT1; recombinant PHOSPHO1, absorbance phosphatase assay; inhibition, % at 13.3 µM; actives 1.1% (n = 290,000); in the data active = inhibition above about 60%
Starred values were filed as active, the others as inactive.

`CCCc1cc(-c2n[nH]c(=S)n2C(C)c2ccccc2)cs1` (configuration not stated) gave ALR inh 14.7, HSF1 inh 0.6, AI-2 QS mod -0.6, core dimer inh 4.3, HSF-1 act 6.7 and PHOSPHO1 block 82.7*.
`CCn1ccc(C(=O)NCCCN2CCCC2=O)n1` gave ALR inh -1.9, HSF1 inh -3.5, AI-2 QS mod 5.3, core dimer inh -1.2, HSF-1 act -0.1 and PHOSPHO1 block 65.4*.
Screening CCN1C(=O)S/C(=C\c2ccc(N3CCOCC3)cc2C)C1=O returned HSF1 inh 44.7, AI-2 QS mod -0.6, core dimer inh -2.0, HSF-1 act 65.1* and PHOSPHO1 block 11.1.
For CCNS(=O)(=O)c1ccc(NC(=O)CC(C)c2ccccc2)cc1 (configuration not stated) the results were ALR inh -20.1, HSF1 inh -1.4, AI-2 QS mod 32.5, core dimer inh -0.6, HSF-1 act 0.7 and PHOSPHO1 block 37.3.
For Cc1nc(N)nc(N)c1/C=C/C(C)(C)c1ccc(Cl)cc1 the results were HSF1 inh -8.4, AI-2 QS mod -89.1*, HSF-1 act -10.6 and PHOSPHO1 block 38.5.
C/C(=N\Nc1nnc2c3ccccc3n(C)c2n1)c1ccc(C)o1 was read as ALR inh 23.4, HSF1 inh -8.3, AI-2 QS mod 10.7, core dimer inh -1.6, HSF-1 act -9.6 and PHOSPHO1 block -15.9.
CCOCCCN(C(=O)Cn1nnc(-c2ccc(OC)c(OC)c2)n1)C(C(=O)NCC1CCCO1)c1ccc(F)cc1 (configuration not stated) was read as ALR inh -3.1, HSF1 inh 1.5, AI-2 QS mod 23.1, core dimer inh 4.5, HSF-1 act -0.8 and PHOSPHO1 block 36.2.
Screening CCC(C)NC(=O)c1csc2c1CCCCC2 (configuration not stated) returned ALR inh 10.8, HSF1 inh 18.8, AI-2 QS mod 7.0, core dimer inh -4.2, HSF-1 act 67.2* and PHOSPHO1 block -6.0.
CCOC(=O)C1=C(c2ccccc2)ON(C)C1c1ccccc1 (configuration not stated) was read as ALR inh -1.6, HSF1 inh -5.7, AI-2 QS mod 4.3, core dimer inh -2.4, HSF-1 act 6.7 and PHOSPHO1 block 3.9.
Screening CC(C)(C)c1ccc(C(=O)NNC(=S)NC(=O)c2cccnc2)cc1 returned ALR inh inconclusive, HSF1 inh -8.1, AI-2 QS mod inconclusive, core dimer inh 8.8, HSF-1 act -15.7 and PHOSPHO1 block -68.2.
Screening C/C(=N\N1CCN(C2c3ccccc3-c3ccccc32)CC1)c1cccnc1 returned ALR inh -19.5, HSF1 inh -8.6, AI-2 QS mod 10.3, core dimer inh 2.3, HSF-1 act -9.6 and PHOSPHO1 block 27.4.
`CC(C)Cc1nnc(NC(=O)CCC(=O)NC2CCCC2)s1` gave ALR inh 1.9, HSF1 inh 9.5, AI-2 QS mod 15.7, core dimer inh 3.5, HSF-1 act 32.0 and PHOSPHO1 block 12.1.
Screening COc1ccc(/C=C(\C#N)C(=O)Nc2cc(C)c(Cl)cc2OC)cc1O returned ALR inh -1.2, HSF1 inh -63.5*, AI-2 QS mod 6.4, core dimer inh 7.2, HSF-1 act -74.0 and PHOSPHO1 block 24.8.
Screening C=CCN1C(=O)/C(=C\c2ccc(Cl)cc2)N=C1SCC(=O)NCCC returned ALR inh 2.0, HSF1 inh 1.1, AI-2 QS mod 10.1, core dimer inh -0.5, HSF-1 act 5.3 and PHOSPHO1 block -15.3.
`O=C(COC(=O)c1ccc2c(=O)n3c(nc2c1)CCC3)NC1CCS(=O)(=O)C1` (configuration not stated) gave ALR inh -5.3, HSF1 inh -1.8, AI-2 QS mod 17.6, core dimer inh -5.4, HSF-1 act -0.6 and PHOSPHO1 block -4.2.
For Cc1cc2c(cc1C)NC(CC(=O)NCc1ccccc1)C(=O)N2 (configuration not stated) the results were ALR inh 17.0, HSF1 inh 38.7, AI-2 QS mod 0.7, core dimer inh 6.9, HSF-1 act 75.5* and PHOSPHO1 block 3.4.
